Measurements: ChEMBL document CHEMBL4665880, “Dihydrobenzoxazinone derivatives as aldose reductase inhibitors with antioxidant activity” (Bioorg Med Chem, 2020)

Experiments:
[1] = Antioxidant activity assessed as DPPH radical scavenging activity at 1 uM relative to control; type: functional
How it was run: (§1)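 DPPH (0.025 mg/mL stock in methanol, 1 mL) mixed with 1.9 mL methanol and 100 µL methanolic compound or Trolox, giving final 100, 10, 5 and 1 µM. Absorbance at 517 nm read after reaching steady state; scavenging % = (1 − (A sample − A blank)/A control)×100, blank being compound in methanol, control DPPH in methanol. Triplicate.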

[2] = Antioxidant activity assessed as DPPH radical scavenging activity at 10 uM relative to control; type: functional; how it was run: as §1
[3] = Antioxidant activity assessed as DPPH radical scavenging activity at 5 uM relative to control; type: functional; how it was run: as §1
Brain = assay: Antioxidant activity in rat brain homogenate assessed as inhibition of FeCl3/ascorbic acid-induced lipid peroxidation by measuring MDA level at 100 uM after 30 mins by thiobarbituric acid based spectrophotometric method relative to control; type: functional, tissue-based
How it was run: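 Fresh rat brain homogenized 25% in ice-cold saline, spun 3000 rpm 10 min; supernatant incubated with compound (100 µM), […] at 37 °C for 30 min. MDA measured by TBA kit: boiled 95 °C 40 min, iced, centrifuged, read at 532 nm. Methanol used as control vehicle. Triplicate.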

[4] = biological target: Aldo-keto reductase family 1 member B1 (Rattus norvegicus, UniProt P07943); assay: Inhibition of rat lens ALR2 using D,L-glyceraldehyde as substrate preincubated for 5 mins at 30 degC followed by substrate addition and measured after 4 mins in presence of NADPH; type: tissue-based
Rattus norvegicus = species on record: Rattus norvegicus; assay: Selectivity index, ratio of IC50 for rat kidney ALR1 to IC50 for rat lens ALR2
[5] = biological target: Aldo-keto reductase family 1 member A1 (Rattus norvegicus, UniProt P51635); assay: Inhibition of rat kidney ALR1 using […] as substrate preincubated for 4 mins at 37 degC followed by substrate addition and measured after 4 mins in presence of NADPH; type: tissue-based
How it was run: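 Rat kidney enzyme extract with 0.12 mM NADPH, 0.1 M sodium phosphate pH 7.2 and inhibitor in DMSO, preincubated 4 min at 37 °C; reaction started with sodium D-[…] (20 mM stock) and monitored 4 min. Corrected for nonenzymatic NADPH oxidation. Tested 100 µM to 10 nM, three replicates per concentration; IC50 from linear log(dose)–response fit (r² > 0.95).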

[6] = Antioxidant activity assessed as superoxide anion radical scavenging activity incubated for 40 mins by spectrophotometric method; type: functional
How it was run: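 Incubation at 37 °C for 40 min, then 2 mL chromogenic reagent added; after 10 min standing, absorbance read at 550 nm. Activity (U/µmol) = (A control − A sample)/(A control − A blank) ×150 ÷ sample concentration (µM); control ascorbic acid 150 mg/L, blank distilled water. Triplicate.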

[7] = Antioxidant activity assessed as DPPH radical scavenging activity at 100 uM relative to control; type: functional; how it was run: as §1

Sequence of Aldo-keto reductase family 1 member A1 (P51635 whole entry, looked up): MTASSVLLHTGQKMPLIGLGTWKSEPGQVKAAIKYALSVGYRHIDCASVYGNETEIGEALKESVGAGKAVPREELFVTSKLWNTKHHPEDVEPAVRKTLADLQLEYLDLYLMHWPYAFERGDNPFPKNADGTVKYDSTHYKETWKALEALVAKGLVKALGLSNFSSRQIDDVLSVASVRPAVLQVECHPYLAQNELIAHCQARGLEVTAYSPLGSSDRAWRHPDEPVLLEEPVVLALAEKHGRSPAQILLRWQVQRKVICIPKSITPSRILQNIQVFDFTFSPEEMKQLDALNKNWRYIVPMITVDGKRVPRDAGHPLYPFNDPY

| IC50 [4] | Ratio IC50 (Rattus norvegicus) | IC50 [5] | SMILES | inhibition [1] | inhibition [2] | inhibition [3] | inhibition (Brain) | Activity [6] | inhibition [7] |
| --- | --- | --- | --- | --- | --- | --- | --- | --- | --- |
| 1.93 µM | 7.1 | 13.7 µM | O=C(O)CN1CC(=O)Oc2ccccc21 | 7.17% | 65.6% | 23.1% | 72.2% | 0.73 U/µM | 92.8% |
| 0.082 µM | 60.6 | 4.99 µM | O=C(O)CN1CC(=O)Oc2c(/C=C/c3ccc(O)cc3)cccc21 | 14.7% | 87.5% | 57.4% | 81.7% | 1.07 U/µM | 93.2% |
| 0.774 µM | – | – | COc1ccc(-c2cccc3c2OC(=O)CN3CC(=O)O)cc1 | – | – | – | – | – | – |
| – | – | – | Cc1c(C)c2c(c(C)c1O)CCC(C)(C(=O)O)O2 (stereo not drawn) | 10.2% | 82.6% | 47.8% | 75.5% | 1.13 U/µM | 94.6% |
| – | – | 1.2 µM | CC(/C=C1\SC(=S)N(CC(=O)O)C1=O)=C\c1ccccc1 | – | – | – | – | – | – |
| 0.22 µM | – | – | Cc1ccc(/C=C/c2cccc3c2OC(=O)CN3CC(=O)O)cc1 | – | – | – | – | – | – |
| 0.138 µM | 23.7 | 3.27 µM | O=C(O)CN1CC(=O)Oc2c(/C=C/c3ccc(C(F)(F)F)cc3)cccc21 | 9.92% | 89.2% | 44.3% | – | – | 91.3% |
| 0.281 µM | – | – | O=C(O)CN1CC(=O)Oc2c(/C=C/c3ccc(-c4ccccc4)cc3)cccc21 | – | – | – | – | – | – |
| 0.262 µM | – | – | O=C(O)CN1CC(=O)Oc2c(/C=C/c3ccc([N+](=O)[O-])cc3)cccc21 | – | – | – | – | – | – |
| 0.188 µM | 24 | 4.5 µM | COc1cc(/C=C/c2cccc3c2OC(=O)CN3CC(=O)O)ccc1O | 18.2% | 85% | 57.8% | 80.7% | 1.02 U/µM | 93.1% |
| 0.17 µM | 3.93 | 0.669 µM | CC(C)(C)c1ccc(/C=C/c2cccc3c2OC(=O)CN3CC(=O)O)cc1 | – | – | – | – | – | – |
| 0.167 µM | 25.7 | 4.28 µM | O=C(O)CN1CC(=O)Oc2c(/C=C/c3ccc(F)cc3)cccc21 | 12.6% | 90% | 57.1% | 74.8% | 0.79 U/µM | 92.6% |
| 3.34 µM | – | – | O=C(O)CN1CC(=O)Oc2c(-c3ccccc3)cccc21 | 6.12% | 36.5% | 13.2% | – | – | 91.3% |
| 1.05 µM | – | – | O=Cc1ccc(-c2cccc3c2OC(=O)CN3CC(=O)O)cc1 | – | – | – | – | – | – |
| 0.208 µM | – | – | COc1ccc(/C=C/c2cccc3c2OC(=O)CN3CC(=O)O)cc1 | – | – | – | – | – | – |
| 0.308 µM | 9.11 | 2.81 µM | O=C(O)CN1CC(=O)Oc2c(/C=C/c3ccccc3)cccc21 | 12% | 84.2% | 43.6% | 75.8% | 0.81 U/µM | 86.5% |
